Reference: ChEMBL document CHEMBL4689842, “EUbOPEN Chemogenomics Library wave 1” (2021)

Tested on: HEK-293T
Test: Multiplex assay against HEK293T;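 as to Population Tubulin-Different-Phenotype (%): share of the cells with healthy nuclei that show this phenotype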
Format: toxicity, cell-based
Details: human
Method in brief: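 Compound was added to live cells that had been stained at seeding with Hoechst33342, BioTracker Green Microtubule Cytoskeleton Dye, MitoTracker Red and Annexin V Alexa Fluor 680, and imaging followed on a CQ1 microscope at 37°C and 5% CO2. CellPathfinder machine-learning gating divided cells into Hoechst high-intensity objects or normal cells, normal cells into healthy, pyknosed or fragmented nuclei, and pyknosed cells into mitotic or apoptotic. Tubulin, mitochondrial-mass and membrane-permeability phenotypes are per cents of healthy-nucleus cells.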

[1] = 12 h, 1 µM, compound concentration 1 uM, replicate 1
[2] = 12 h, 1 µM, compound concentration 1 uM, replicate 2
[3] = 12 h, 10 µM, compound concentration 10 uM, replicate 1
[4] = 12 h, 10 µM, compound concentration 10 uM, replicate 2
[5] = 24 h, 1 µM, compound concentration 1 uM, replicate 1
[6] = 24 h, 1 µM, compound concentration 1 uM, replicate 2
[7] = 24 h, 10 µM, compound concentration 10 uM, replicate 1
[8] = 24 h, 10 µM, compound concentration 10 uM, replicate 2
[9] = 48 h, 1 µM, compound concentration 1 uM, replicate 1
[10] = 48 h, 1 µM, compound concentration 1 uM, replicate 2
[11] = 48 h, 10 µM, compound concentration 10 uM, replicate 1
[12] = 48 h, 10 µM, compound concentration 10 uM, replicate 2

CCc1cc2c(cc1CC)CC(NC[C@H](O)c1ccc(O)c3[nH]c(=O)ccc13)C2 [INDACATEROL]
Population Apoptotic (%) [1]: 48% | Population Fragmented Nuclei (%) [1]: 10% | Population Healthy Nuclei (%) [1]: 47% | Population Hoechst High Intensity Objects (%) [1]: 16% | Population Membrane Permeable-Phenotype (%) [1]: 4% | Population Mitochondria Different-Phenotype (%) [1]: 74% | Population Mitotic Cells (%) [1]: 51% | Population Normal (%) [1]: 83% | Population Pyknosed Nuclei (%) [1]: 42% | Population Tubulin-Different-Phenotype (%) [1]: 53% | Total Cell Count [1]: 240 | Population Apoptotic (%) [2]: 6% | Population Fragmented Nuclei (%) [2]: 8% | Population Healthy Nuclei (%) [2]: 36% | Population Hoechst High Intensity Objects (%) [2]: 3% | Population Membrane Permeable-Phenotype (%) [2]: 10% | Population Mitochondria Different-Phenotype (%) [2]: 50% | Population Mitotic Cells (%) [2]: 93% | Population Normal (%) [2]: 96% | Population Pyknosed Nuclei (%) [2]: 55% | Population Tubulin-Different-Phenotype (%) [2]: 51% | Total Cell Count [2]: 228 | Population Apoptotic (%) [3]: 93% | Population Fragmented Nuclei (%) [3]: 19% | Population Healthy Nuclei (%) [3]: 12% | Population Hoechst High Intensity Objects (%) [3]: 30% | Population Membrane Permeable-Phenotype (%) [3]: 0% | Population Mitochondria Different-Phenotype (%) [3]: 61% | Population Mitotic Cells (%) [3]: 6% | Population Normal (%) [3]: 69% | Population Pyknosed Nuclei (%) [3]: 67% | Population Tubulin-Different-Phenotype (%) [3]: 61% | Total Cell Count [3]: 204 | Population Apoptotic (%) [4]: 82% | Population Fragmented Nuclei (%) [4]: 8% | Population Healthy Nuclei (%) [4]: 17% | Population Hoechst High Intensity Objects (%) [4]: 12% | Population Membrane Permeable-Phenotype (%) [4]: 3% | Population Mitochondria Different-Phenotype (%) [4]: 90% | Population Mitotic Cells (%) [4]: 17% | Population Normal (%) [4]: 87% | Population Pyknosed Nuclei (%) [4]: 74% | Population Tubulin-Different-Phenotype (%) [4]: 87% | Total Cell Count [4]: 215 | Population Apoptotic (%) [5]: 48% | Population Fragmented Nuclei (%) [5]: 10% | Population Healthy Nuclei (%) [5]: 57% | Population Hoechst High Intensity Objects (%) [5]: 16% | Population Membrane Permeable-Phenotype (%) [5]: 4% | Population Mitochondria Different-Phenotype (%) [5]: 70% | Population Mitotic Cells (%) [5]: 52% | Population Normal (%) [5]: 83% | Population Pyknosed Nuclei (%) [5]: 32% | Population Tubulin-Different-Phenotype (%) [5]: 43% | Total Cell Count [5]: 279 | Population Apoptotic (%) [6]: 22% | Population Fragmented Nuclei (%) [6]: 7% | Population Healthy Nuclei (%) [6]: 55% | Population Hoechst High Intensity Objects (%) [6]: 2% | Population Membrane Permeable-Phenotype (%) [6]: 3% | Population Mitochondria Different-Phenotype (%) [6]: 42% | Population Mitotic Cells (%) [6]: 77% | Population Normal (%) [6]: 97% | Population Pyknosed Nuclei (%) [6]: 37% | Population Tubulin-Different-Phenotype (%) [6]: 55% | Total Cell Count [6]: 282 | Population Apoptotic (%) [7]: 98% | Population Fragmented Nuclei (%) [7]: 22% | Population Healthy Nuclei (%) [7]: 11% | Population Hoechst High Intensity Objects (%) [7]: 33% | Population Membrane Permeable-Phenotype (%) [7]: 6% | Population Mitochondria Different-Phenotype (%) [7]: 50% | Population Mitotic Cells (%) [7]: 1% | Population Normal (%) [7]: 66% | Population Pyknosed Nuclei (%) [7]: 65% | Population Tubulin-Different-Phenotype (%) [7]: 50% | Total Cell Count [7]: 213 | Population Apoptotic (%) [8]: 95% | Population Fragmented Nuclei (%) [8]: 5% | Population Healthy Nuclei (%) [8]: 20% | Population Hoechst High Intensity Objects (%) [8]: 15% | Population Membrane Permeable-Phenotype (%) [8]: 2% | Population Mitochondria Different-Phenotype (%) [8]: 97% | Population Mitotic Cells (%) [8]: 4% | Population Normal (%) [8]: 84% | Population Pyknosed Nuclei (%) [8]: 74% | Population Tubulin-Different-Phenotype (%) [8]: 89% | Total Cell Count [8]: 219 | Population Apoptotic (%) [9]: 43% | Population Fragmented Nuclei (%) [9]: 12% | Population Healthy Nuclei (%) [9]: 72% | Population Hoechst High Intensity Objects (%) [9]: 9% | Population Membrane Permeable-Phenotype (%) [9]: 0% | Population Mitochondria Different-Phenotype (%) [9]: 45% | Population Mitotic Cells (%) [9]: 56% | Population Normal (%) [9]: 90% | Population Pyknosed Nuclei (%) [9]: 14% | Population Tubulin-Different-Phenotype (%) [9]: 33% | Total Cell Count [9]: 393 | Population Apoptotic (%) [10]: 22% | Population Fragmented Nuclei (%) [10]: 7% | Population Healthy Nuclei (%) [10]: 73% | Population Hoechst High Intensity Objects (%) [10]: 7% | Population Membrane Permeable-Phenotype (%) [10]: 5% | Population Mitochondria Different-Phenotype (%) [10]: 17% | Population Mitotic Cells (%) [10]: 77% | Population Normal (%) [10]: 92% | Population Pyknosed Nuclei (%) [10]: 18% | Population Tubulin-Different-Phenotype (%) [10]: 49% | Total Cell Count [10]: 448 | Population Apoptotic (%) [11]: 91% | Population Fragmented Nuclei (%) [11]: 29% | Population Healthy Nuclei (%) [11]: 2% | Population Hoechst High Intensity Objects (%) [11]: 35% | Population Membrane Permeable-Phenotype (%) [11]: 25% | Population Mitochondria Different-Phenotype (%) [11]: 25% | Population Mitotic Cells (%) [11]: 8% | Population Normal (%) [11]: 64% | Population Pyknosed Nuclei (%) [11]: 67% | Population Tubulin-Different-Phenotype (%) [11]: 0% | Total Cell Count [11]: 209 | Population Apoptotic (%) [12]: 98% | Population Fragmented Nuclei (%) [12]: 9% | Population Healthy Nuclei (%) [12]: 17% | Population Hoechst High Intensity Objects (%) [12]: 17% | Population Membrane Permeable-Phenotype (%) [12]: 6% | Population Mitochondria Different-Phenotype (%) [12]: 96% | Population Mitotic Cells (%) [12]: 1% | Population Normal (%) [12]: 82% | Population Pyknosed Nuclei (%) [12]: 73% | Population Tubulin-Different-Phenotype (%) [12]: 96% | Total Cell Count [12]: 214
